The source made the active and inactive calls. The rule behind the calls is not given here.

Series [1] can be described thus: Inhibition of bovine spleen adenosine deaminase type 9 by spectrophotometry. Also noted: species or system Bos taurus. In outline:
(§1)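 Bovine spleen ADA type IX (0.3 nM) with 50 µM adenosine in 50 mM potassium phosphate, pH 7.2, at 30 °C. Deamination read as the A262 change over 2 min, against a substrate-free blank. DMSO ≤4% final. Screened at 10^-5 M; actives retested at 10-5 to 10-11 M in triplicate. IC50 taken by linear regression of log concentration-response, then converted to Ki by Cheng-Prusoff.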

Series [2] concerns Rattus norvegicus. The series is described as follows: Antiinflammatory activity in DNBS-induced Sprague-Dawley rat colitis model assessed as reduction in DNBS-induced increase in spleen weight at 0.25 umol/kg, ip for 7 days administered 1 day before colitis induction. The format is functional, organism-based. In outline: (§2)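 Colitis was induced in male Sprague-Dawley rats (250-300 g) by intrarectal DNBS, 15 mg in 0.25 mL 50% ethanol, under isoflurane. Drug was given ip daily for 7 days from 1 day before induction; six rats per group; vehicle controls. Spleen was weighed at assessment 6 days after DNBS and expressed as % increase, as an index of systemic inflammation.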

In series [3] the test system is Rattus norvegicus. The series is described as follows: Antiinflammatory activity in DNBS-induced Sprague-Dawley rat colitis model assessed as reduction in DNBS-induced macroscopic damage in colon at 0.25 umol/kg, ip for 7 days administered 1 day before colitis induction. The format is functional, organism-based. In outline:
(§3)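 DNBS colitis was induced in male Sprague-Dawley rats (250-300 g): 15 mg in 0.25 mL 50% ethanol given intrarectally. Dosing was ip for 7 days, beginning 1 day before DNBS; n=6 per group; vehicle controls. Six days after DNBS, the whole colon was scored for macroscopic damage by two observers blinded to treatment.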

The test system of series [4] is Rattus norvegicus. The series is described as follows: Antiinflammatory activity in DNBS-induced Sprague-Dawley rat colitis model assessed as reduction in DNBS-induced increase in colonic tissue malondialdehyde level at 0.25 umol/kg, ip for 7 days administered 1 day before colitis induction. It counts as functional, organism-based. In outline: (§4)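 Rats (male Sprague-Dawley) received intrarectal DNBS (15 mg in 50% ethanol), with ip dosing for 7 days from 1 day before; n=6 per group. Colon was taken at day 6, homogenized in cold 20 mmol/L Tris-HCl, pH 7.4, and spun 1500g for 10 min at 4 °C. MDA was measured by colorimetric kit and expressed as µmol per mg tissue.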

Series [5] has as its system Rattus norvegicus. The series is described as follows: Antiinflammatory activity in DNBS-induced Sprague-Dawley rat colitis model assessed as reduction in DNBS-induced increase in colonic tissue malondialdehyde level at 5 to 45 umol/kg, ip for 7 days administered 1 day before colitis induction. The format is functional, organism-based. The method in brief: as §4
In series [6] the test system is Rattus norvegicus. The experiment in a line: Antiinflammatory activity in DNBS-induced Sprague-Dawley rat colitis model assessed as reduction in DNBS-induced increase in colonic tissue TNFalpha level at 0.25 umol/kg, ip for 7 days administered 1 day before colitis induction. It counts as functional, organism-based. In outline: (§5)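 In male Sprague-Dawley rats with intrarectal DNBS colitis (15 mg in 50% ethanol), dosing was ip for 7 days from 1 day before induction; six per group. Colon samples from day 6 were stored at -80 °C, homogenized at 4 °C in PBS, pH 7.2 (0.3 mL/100 mg), and centrifuged at 13400g for 20 min. TNF-α was measured by ELISA and expressed as pg/mg tissue.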

Another series is filed under the species Bos taurus. The experiment in a line: Inhibition of bovine spleen adenosine deaminase type 9 at <= 10 uM by spectrophotometry. The method in brief:
as §1

Series [7] has as its system Rattus norvegicus. The experiment in a line: Antiinflammatory activity in DNBS-induced Sprague-Dawley rat colitis model assessed as body weight gain at 45 umol/kg, ip for 7 days administered 1 day before colitis induction. It counts as functional. In outline:
(§6)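 Male Sprague-Dawley rats (250-300 g) under brief isoflurane received 15 mg DNBS in 0.25 mL 50% ethanol intrarectally, 8 cm proximal to anus. Drug was given ip for 7 days starting 1 day before DNBS; controls received vehicle; n=6 per group. Body weight was recorded daily from the start of dosing, and the change was taken at day 6 after DNBS.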

The test system of series [8] is Rattus norvegicus. The experiment in a line: Antiinflammatory activity in DNBS-induced Sprague-Dawley rat colitis model assessed as body weight loss at 5 umol/kg, ip for 7 days administered 1 day before colitis induction. It counts as functional. The method in brief: as §6
Series [9] concerns Rattus norvegicus. The series is described as follows: Antiinflammatory activity in DNBS-induced Sprague-Dawley rat colitis model assessed as body weight loss at 15 umol/kg, ip for 7 days administered 1 day before colitis induction. It counts as functional. In outline:
as §6

Series [10] has as its system Rattus norvegicus. The series is described as follows: Antiinflammatory activity in DNBS-induced Sprague-Dawley rat colitis model assessed as DNBS-induced increase in spleen weight at 45 umol/kg, ip for 7 days administered 1 day before colitis induction. The format is functional. In outline: as §2
Series [11] concerns Rattus norvegicus. The series is described as follows: Antiinflammatory activity in DNBS-induced Sprague-Dawley rat colitis model assessed as DNBS-induced increase in spleen weight at 5 umol/kg, ip for 7 days administered 1 day before colitis induction. It counts as functional. In outline:
as §2

Series [12] concerns Rattus norvegicus. The experiment in a line: Antiinflammatory activity in DNBS-induced Sprague-Dawley rat colitis model assessed as DNBS-induced increase in spleen weight at 15 umol/kg, ip for 7 days administered 1 day before colitis induction. The format is functional. The method in brief:
as §2

Series [13] deals with Rattus norvegicus. The series is described as follows: Antiinflammatory activity in ip dosed Sprague-Dawley rat colitis model assessed as reduction in DNBS-induced increase in spleen weight administered for 7 days 1 day before colitis induction. It counts as functional, organism-based. In outline:
as §2

The test system of series [14] is Rattus norvegicus. The series is described as follows: Antiinflammatory activity in DNBS-induced Sprague-Dawley rat colitis model assessed as DNBS-induced macroscopic damage in colon at 45 umol/kg, ip for 7 days administered 1 day before colitis induction. The format is functional. The method in brief: as §3
Series [15] has as its system Rattus norvegicus. The series is described as follows: Antiinflammatory activity in DNBS-induced Sprague-Dawley rat colitis model assessed as DNBS-induced macroscopic damage in colon at 15 umol/kg, ip for 7 days administered 1 day before colitis induction. The format is functional. In outline: as §3
Series [16] relates to Rattus norvegicus. The series is described as follows: Antiinflammatory activity in DNBS-induced Sprague-Dawley rat colitis model assessed as DNBS-induced macroscopic damage in colon at 5 umol/kg, ip for 7 days administered 1 day before colitis induction. It counts as functional. The method in brief: as §3
Series [17] relates to Rattus norvegicus. The experiment in a line: Antiinflammatory activity in DNBS-induced Sprague-Dawley rat colitis model assessed as DNBS-induced increase in colonic tissue TNFalpha level at 45 umol/kg, ip for 7 days administered 1 day before colitis induction. It counts as functional. The method in brief:
as §5

Series [18] deals with Rattus norvegicus. The series is described as follows: Antiinflammatory activity in ip dosed Sprague-Dawley rat colitis model assessed as reduction in DNBS-induced decrease in body weight administered for 7 days 1 day before colitis induction. It counts as functional, organism-based. The method in brief:
as §6

The subject of series [19] is Rattus norvegicus. The series is described as follows: Antiinflammatory activity in ip dosed Sprague-Dawley rat colitis model assessed as reduction in DNBS-induced macroscopic damage in colon administered for 7 days 1 day before colitis induction. The format is functional, organism-based. The method in brief: as §3
The subject of series [20] is Rattus norvegicus. The series is described as follows: Antiinflammatory activity in ip dosed Sprague-Dawley rat colitis model assessed as reduction in DNBS-induced increase in colonic tissue malondialdehyde level administered for 7 days 1 day before colitis induction. The format is functional, organism-based. The method in brief: as §4
Series [21] has as its system Rattus norvegicus. The experiment in a line: Antiinflammatory activity in ip dosed Sprague-Dawley rat colitis model assessed as reduction in DNBS-induced increase in colonic tissue TNFalpha level administered for 7 days 1 day before colitis induction. It counts as functional, organism-based. The method in brief:
as §5

The subject of series [22] is Rattus norvegicus. The experiment in a line: Toxicity in Sprague-Dawley rat assessed as behavioral changes at 5 to 45 umol/kg, ip for 7days. It counts as organism-based. The following applies: in vivo, 168 h.
Series [23] deals with Rattus norvegicus. The series is described as follows: Toxicity in Sprague-Dawley rat assessed as variation in body weight at 5 to 45 umol/kg, ip for 7days. The format is organism-based. The note with it: in vivo, 168 h.
Series [24] deals with Rattus norvegicus. The series is described as follows: Toxicity in Sprague-Dawley rat assessed as variation in food intake at 5 to 45 umol/kg, ip for 7days. It counts as organism-based. The following applies: in vivo, 168 h.
For series [25], the system named is Rattus norvegicus. The series is described as follows: Toxicity in Sprague-Dawley rat assessed as mortality at 5 to 45 umol/kg, ip for 7days. The following applies: in vivo, 168 h. The format is organism-based.

Turning to `O=C(NCc1ccccc1)Nc1ccc(Cn2cc3c(=O)[nH]cnc3n2)cc1`, the Ki in series [1] was determined as 85.7 nM.
`O=C(Nc1ccc(Cc2ccccc2)cc1)Nc1ccc(Cn2cc3c(=O)[nH]cnc3n2)cc1`: the Ki in [1] worked out at 186 nM.
The same measure, in the same setting: the figure for `O=C(Cc1ccccc1)Nc1ccc(Cn2cc3c(=O)[nH]cnc3n2)cc1` is 47.9 nM; for `COc1ccc(NC(=O)Nc2ccc(Cn3cc4c(=O)[nH]cnc4n3)cc2)cc1` it is 28.3 nM.
As for `O=C(Nc1ccccc1)Nc1ccc(Cn2cc3c(=O)[nH]cnc3n2)cc1`, the inhibition constant Ki in series [1] was 2.42 nM.
`CN(C)c1ccc(NC(=O)Nc2ccc(Cn3cc4c(=O)[nH]cnc4n3)cc2)cc1` showed a Ki in series [1] of 2.01 nM.
Still for that read-out and setting: the figure for `COc1ccc(C(=O)Nc2ccc(Cn3cc4c(=O)[nH]cnc4n3)cc2)cc1` is 15.6 nM.
As for `C[C@@H]1C[C@H]2[C@@H]3CCC4=CC(=O)C=C[C@]4(C)[C@@]3(F)[C@@H](O)C[C@]2(C)[C@@]1(O)C(=O)CO`, the outcome with Rattus norvegicus [2], with Rattus norvegicus [3], with Rattus norvegicus [4], in the series on Rattus norvegicus [5] and in the series with Rattus norvegicus [6] was Active.
On to `CCCCCCCCCCCn1cc2c(=O)[nH]cnc2n1`, for which the outcome in the series filed under Bos taurus was inactive.
In series [1], `O=C(Nc1ccc(Cn2cc3c(=O)[nH]cnc3n2)cc1)c1ccc(F)cc1` had a Ki of 0.96 nM.
Take `O=C(Nc1ccc(Cn2cc3c(=O)[nH]cnc3n2)cc1)Nc1ccc(C(F)(F)F)cc1`: the Activity in the series on Rattus norvegicus [7] was determined as 2.3 g; with Rattus norvegicus [8], 16.5 g; with Rattus norvegicus [9], 10.4 g; in the series on Rattus norvegicus [10], 10.1%; in the series with Rattus norvegicus [11] it was 23.8%; in the series on Rattus norvegicus [12], 18.9%. In addition, the Activity entry with Rattus norvegicus [13] was “Dose-dependent effect”; with Rattus norvegicus [14], 4.3; in the series with Rattus norvegicus [15] it was 5.6; with Rattus norvegicus [16], 6.9; with Rattus norvegicus [17], 5.8 pg/mg; in the series with Rattus norvegicus [18], “Dose-dependent effect”. Moreover, the Activity result with Rattus norvegicus [19] was “Dose-dependent effect”; in the series with Rattus norvegicus [20], “Dose-dependent effect”; in the series with Rattus norvegicus [21], “Dose-dependent effect”; in the series with Rattus norvegicus [22] it was “Non-toxic”; in the series with Rattus norvegicus [23], “Non-toxic”; in the series on Rattus norvegicus [24] it was “Non-toxic”. Moreover, the Activity entry in the series on Rattus norvegicus [25] is “Non-toxic”. For the same compound, affinity in series [1] was put at a Ki of 0.16 nM. Besides, the result in the series with Rattus norvegicus [4] and in the series on Rattus norvegicus [5] was Active.
With `CCCCCC[C@H]([C@H](C)O)n1cnc2c(N)ncnc21` [(+)-EHNA], in [1], the inhibition constant (Ki) was 1.14 nM.
Consider `O=C(Nc1ccc(Cn2cc3c(=O)[nH]cnc3n2)cc1)c1ccccc1`, for which the affinity in [1], expressed as Ki, was 12.7 nM. This Ki is about 11-fold higher than that of the compound before.
`O=C(Nc1ccc(Cn2cc3c(=O)[nH]cnc3n2)cc1)Nc1ccc(OCc2ccccc2)cc1` returned an inhibition constant Ki in series [1] of 108 nM. Compared with the last compound, the Ki is about 8.5-fold higher.
Regarding `CCCCCCCCCn1cc2c(=O)[nH]cnc2n1`, the outcome in the series filed under Bos taurus was inactive.
In turn, `O=C(Nc1ccc(F)cc1)Nc1ccc(Cn2cc3c(=O)[nH]cnc3n2)cc1` showed a Ki in series [1] of 1.15 nM. That is a single-digit nanomolar value.
For the compound `O=C(Nc1ccc(Cn2cc3c(=O)[nH]cnc3n2)cc1)c1ccc(C(F)(F)F)cc1`, the inhibitory constant (Ki) in series [1] stood at 0.51 nM. Compared with the last compound, the Ki is about 2.3-fold lower.
Take `CCCCCCCCCCn1cc2c(=O)[nH]cnc2n1`: in the series listed under Bos taurus, the outcome was inactive.

The Ki is a dissociation constant, usually derived from enzyme kinetics or from competition with a known ligand. A lower Ki goes with tighter binding.

(Values after ChEMBL document CHEMBL1152769, “Exploiting the pyrazolo[3,4-d]pyrimidin-4-one ring system as a useful template to obtain potent adenosine deaminase inhibitors” (J Med Chem, 2009).)
